Source: PubChem BioAssay (several laboratories)
Rows were chosen to be rich in hits. Some 29% of all compounds tested hit in one or more screens of this group.
Ecoli WT expand – blocks growth of wild type E. coli BW25113. OD600 absorbance. growth inhibition, % at 100 µM. 0.15% of 98,000 active;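 active means growth inhibition above about 50% at one test dose, limit read from the data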;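 further: growth measured after 20 h incubation at 37 °C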
CYP2C9 inh – blocks human cytochrome P450 2C9 | 20% of 96,000 active | P11712 | inhibition, % at 5 µM | CYP2C9 Supersomes, luciferin-H conversion, luminescence;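 active means blocking of liver enzyme CYP2C9 beyond about 50% at 5 µM, limit read from the data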
Ecoli tolC – E. coli tolC mutant growth inhibition; 2.2% of 65,000 active; E. coli BW25113 tolC mutant growth, OD615; growth inhibition, % at 10 µM (by protocol);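 active means growth inhibition at or above a cutoff equal to the mean over every tested compound plus 3 SD, cut at about 60% in these data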;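 further: growth measured after 20 h incubation at 37 °C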
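Signal: optical density read at 615 nm; Assay system: E. coli ΔtolC::kan strain BW25113; Times: 20 h incubation with compound, 37 °C; Dosing: 10 µM final, single dose.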
CYP2C9 activ – activators of human CYP2C9. P11712. activation factor at 5 µM. recombinant CYP2C9, luciferin-H conversion, luminescence; stronger effect = higher value; factor 1 = untreated enzyme, 0 = blocked. 1.4% of 96,000 active;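 active means activation factor of 2 or more for CYP2C9 at a 5 µM dose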
CYP2C19 activ – increases human CYP2C19 enzyme activity; recombinant CYP2C19, luciferin-H EGE luminescence; stronger effect = higher value; 0 = fully inhibited enzyme, 1 = untreated enzyme; 96,000 tested, under 10 active; P33261; activation factor at 5 µM;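 active means activation factor of at least 2 at 5 µM in the primary screen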
Target sequence (P33261 whole entry, looked up): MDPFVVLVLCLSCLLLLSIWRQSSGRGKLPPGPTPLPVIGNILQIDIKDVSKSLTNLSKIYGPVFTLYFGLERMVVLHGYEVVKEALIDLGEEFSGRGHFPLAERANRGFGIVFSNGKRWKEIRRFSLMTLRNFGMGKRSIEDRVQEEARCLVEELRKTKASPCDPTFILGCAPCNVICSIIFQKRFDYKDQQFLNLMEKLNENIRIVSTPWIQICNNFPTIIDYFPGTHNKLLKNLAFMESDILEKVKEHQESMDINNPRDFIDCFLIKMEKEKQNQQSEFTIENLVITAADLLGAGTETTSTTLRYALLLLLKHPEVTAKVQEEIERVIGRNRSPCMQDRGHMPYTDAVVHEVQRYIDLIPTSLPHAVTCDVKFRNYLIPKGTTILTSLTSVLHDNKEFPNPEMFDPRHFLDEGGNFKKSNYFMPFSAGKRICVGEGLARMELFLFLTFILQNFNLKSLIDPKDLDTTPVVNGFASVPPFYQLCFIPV
CYP2C19 inhib – human CYP2C19 inhibition; 21% of 96,000 active; inhibition, % at 5 µM; P33261; CYP2C19 Supersomes, luciferin-H EGE luminescence, 30 min; AID 778;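 active means CYP2C19 inhibition above a set limit at 5 µM in the primary screen, cut at about 50% in these data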
A number is an active result; n = inactive; x = no result shown.

SMILES	Ecoli WT expand	CYP2C9 inh	Ecoli tolC	CYP2C9 activ	CYP2C19 activ	CYP2C19 inhib
COc1ccc(C2Nc3ccccc3C(=O)N2c2ccc(C)cc2)cc1Cn1cc([N+](=O)[O-])cn1 (stereo not drawn)	n	89.9	x	n	n	n
O=C(N/C=N/O)C1=NOC(CNc2ncc(C(F)(F)F)cc2Cl)C1 (stereo not drawn)	n	n	x	n	n	77.3
O=C(OCCN=C1NS(=O)(=O)c2ccccc21)C1CC(=O)N(c2ccc(Cl)cc2)C1 (stereo not drawn)	n	63.4	n	n	n	n
CSc1ccccc1NC(=O)CN(Cc1ccc(Cl)cc1)S(C)(=O)=O	n	n	n	n	n	n
Cc1ccc(-n2nc(C(=O)N3CCOCC3)cc2-c2ccc(Cl)cc2)cc1	n	70.7	x	n	n	n
O=C(C1CCN(S(=O)(=O)c2cccnc2)CC1)N1CCN(c2ccccc2Cl)CC1	n	n	n	n	n	n
CN(C)C(CN1C(=O)C2CC=CCC2C1=O)c1cn(C)c2ccccc12 (stereo not drawn)	n	n	n	n	n	n
Cc1ccc(-c2nc3ccccc3n2C)o1	n	n	x	n	n	67
N#Cc1nc(-c2cccs2)oc1NCc1ccc2c(c1)OCO2	n	94	n	n	n	54
Cn1c(=O)c2c(nc(CN3CCC(C(N)=O)CC3)n2Cc2ccccc2Cl)n(C)c1=O	x	n	n	n	n	n
Cc1c(C#N)c2ccccc2n1CCOc1ccccc1F	n	51	n	n	n	n
COc1ccccc1NC(=O)COc1ccc(CO)cc1Cl	n	92.4	n	n	n	97.0
C/C=C/c1ccc(OCCSc2nc(C)cc(=O)[nH]2)c(OC)c1	n	53	n	n	n	n
COc1ccccc1N1CCN(C(=O)CSc2nc3ccccc3c(=O)n2CC2CCCO2)CC1 (stereo not drawn)	n	66	n	n	n	n
CCCCc1c(C)nn(-c2nnc3c4ccccc4n(C)c3n2)c1C	n	n	n	n	n	n
COc1ccc(/C=N/NC(=O)Cc2csc(Nc3cccc(C(F)(F)F)c3)n2)cc1C	n	x	x	x	x	x
COc1ccc(NC(=S)N2CCN(C/C=C/c3ccccc3)CC2)cc1OC	n	n	x	n	n	n
CCN(CC)CCNc1nc2cc(OC)c(OC)cc2c2nc(-c3ccccc3)nn12	n	n	x	n	n	n
Cc1cccc(C)c1NC(=O)c1cc2c(=O)c3ccccc3oc2nc1C(F)(F)F	n	n	x	n	n	n
CCOC(=O)c1cc(C)n(Cc2ccc(OCC)c(OC)c2)c1C	n	59	x	n	n	n
O=C(CN1CCOc2ccccc21)NCc1cccs1	n	n	n	n	n	60
CCC(Sc1ccc2nnc(-c3ccc(F)cc3)n2n1)C(=O)OC (stereo not drawn)	n	61	n	n	n	n
Cc1ccccc1C(=O)N1CCC(C(=O)Nc2cccc(F)c2)CC1	n	51	n	n	n	n
O=C(N1CCCC1)C12CCC3CC(CC(C3)C1)C2	n	n	x	n	n	n
CC(OC(=O)c1nsc(Cl)c1Cl)C(=O)NCc1ccc2c(c1)OCO2 (stereo not drawn)	n	92	x	n	n	n
SMILES	Ecoli WT expand	CYP2C9 inh	Ecoli tolC	CYP2C9 activ	CYP2C19 activ	CYP2C19 inhib
Cc1ccc2c(c1)NC(=O)C(CC(=O)NCc1cccnc1)O2 (stereo not drawn)	n	n	n	n	n	n
Nc1ccc(-n2ccnc2)cc1	n	52	n	n	n	58
O=C(c1ccc2c3c(cccc13)CC2)N1CCOCC1	n	n	n	2.1	n	n
COc1ccc(NC(=O)C2CCN(C(=O)c3cccs3)CC2)cc1	n	n	x	n	n	n
Cc1nc(N2CCC3(CC2)OCCO3)c2nnn(Cc3ccccc3F)c2n1	n	75	n	n	n	69
COc1ccc(C2C3=C(CC(C)(C)CC3=O)Oc3ncn(CCCn4ccnc4)c(=N)c32)cc1 (stereo not drawn)	n	78	n	n	n	n
O=c1c(Cl)c(NCCCO)cnn1-c1nc2ccccc2[nH]1	n	n	x	n	n	n
Cc1ccc(NC(=O)C(C)Sc2nnc(-c3cccnc3)n2-c2ccccc2)cc1 (stereo not drawn)	n	n	x	n	n	n
CC(=O)c1ccc(N2CCN(CCC#N)CC2)c(F)c1	n	n	n	n	n	n
C(=N\n1cnnc1)/c1ccc(OCc2cccc3ccccc23)cc1	n	81	x	n	n	n
CC(CCO)Nc1nc2c(c(=O)n(C)c(=O)n2C)n1Cc1cccc(Br)c1 (stereo not drawn)	n	n	n	n	n	60
NC(=O)c1cccc(S(=O)(=O)N2CC(c3ccccc3)CC2=O)c1 (stereo not drawn)	n	n	n	2.2	n	56
O=C(COc1ccc(-c2nnco2)cc1)NC1CCCc2ccccc21 (stereo not drawn)	n	85.8	n	n	n	98.1
O=C(CC1C(=O)N(c2ccc(F)cc2)C(=O)N1Cc1ccccn1)Nc1ccccc1 (stereo not drawn)	n	n	x	n	n	56
Cc1ccc(S(=O)(=O)N2CCN(Cc3nc4ccccc4n3C)CC2)cc1	n	n	n	n	n	n
O=C(c1ccc(C(=O)N2CCCc3ccccc32)s1)N1CCCc2ccccc21	n	n	x	n	n	50
CCOC(=O)C1CCCN(CC(O)COc2ccccc2C(C)=O)C1 (stereo not drawn)	n	n	x	n	n	n
Cc1ccccc1NC1=C/C(=N\S(=O)(=O)c2cccs2)c2ccccc2C1=O	n	84	x	n	n	82
CCCNC(=O)NC1C(NC(=O)NCCC)N(C)C(=O)N1C (stereo not drawn)	n	n	n	n	n	n
CCOC(=O)c1[nH]c2ccc(OC)cc2c1NS(=O)(=O)c1ccc(OC)cc1OC	n	67	n	n	n	57
N#Cc1ccc(-c2ccco2)nc1SCc1ccccc1	n	n	n	n	n	n
O=S(=O)(NCC(c1ccccc1)N1CCNCC1)c1ccc(Cl)cc1 (stereo not drawn)	n	n	n	n	n	60
COc1ccc(CCNC(=O)CNS(=O)(=O)c2ccc(Br)s2)cc1OC	n	n	x	n	n	n
N=c1n(CCO)c2ccccc2n1CCOc1ccccc1	n	n	n	n	n	n
C=CCN1C(=NC(=O)CC)SC2CS(=O)(=O)CC21 (stereo not drawn)	n	n	x	n	n	n
SMILES	Ecoli WT expand	CYP2C9 inh	Ecoli tolC	CYP2C9 activ	CYP2C19 activ	CYP2C19 inhib
CCCCOCCCNC(=O)c1c(-c2ccccc2)noc1C	n	n	n	n	n	68
CCOC(=O)c1c(NC(=O)C2CCCO2)sc(C(=O)OC(C)(C)C)c1C (stereo not drawn)	n	n	x	n	n	n
CC1CCN(Cc2nc3c(c(=O)n(C)c(=O)n3C)n2CCN2CCOCC2)CC1	x	x	n	x	x	x
COc1ccc(NCc2nc3ccccc3n2CCOc2ccccc2)cc1	n	79	x	n	n	n
Cc1nn(C(=O)c2ccc3c(c2)OCO3)c(N)c1-c1ccccc1	n	53.1	n	n	n	n
CCNc1ccccc(C(=O)/C=C/c2ccc3c(c2)OCO3)c1=O	n	n	x	n	n	85
